The source made the active and inactive calls. The calls are words filed in the database; no cut-off is given here.
Key:
[1] = Induction of nitrous oxide release in MeOH/TBS buffer at pH 10 at 25 mM after 0.5 hrs by gas chromatographic analysis in presence of glutathione; assay type: physicochemical; settings: pH 10, 0.5 h, 25000 µM
Summary of the method: (§1)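 Compound (0.04 mmol, 25 mM) in a sealed, inert-gas-flushed flask with 0.8 mL solvent: MeOH plus 500 mM Tris (0.2 mM EDTA), 1:1, at pH 7.4 or 10.0, ± 50 mM GSH, 37 °C. Headspace N₂O measured by GC with electron-capture detection against a standard curve. Yield assumes 2 HNO → 1 N₂O; mean of n = 3; pH-10 runs ended near pH 9.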

[2] = Induction of nitrous oxide release in MeOH/TBS buffer at pH 7.4 at 25 mM after 48 hrs by gas chromatographic analysis; assay type: physicochemical; settings: pH 7.4, 48 h, 25000 µM; summary of the method: as §1
[3] = Induction of nitrous oxide release in MeOH/TBS buffer at pH 7.4 at 25 mM after 2 hrs by gas chromatographic analysis in presence of glutathione; assay type: physicochemical; settings: pH 7.4, 2 h, 25000 µM; summary of the method: as §1
[4] = Induction of nitrous oxide release in MeOH/TBS buffer at pH 7.4 at 25 mM after 0.5 hrs by gas chromatographic analysis; assay type: physicochemical; settings: pH 7.4, 0.5 h, 25000 µM; summary of the method: as §1
[5] = Induction of nitroxyl release in 7.5% DMSO and 92.5% phosphate buffer at pH 7.4 at 200 uM after 48 hrs by LC-MS analysis; assay type: physicochemical; settings: pH 7.4, 48 h
Summary of the method: (§2)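 Donor at 200 μM with 1 mM trapping phosphine in 7.5% DMSO/92.5% phosphate buffer pH 7.4, 37 °C, with 5.05 μM 4-hydroxybenzophenone internal standard. Quenched with H₂O₂ after 2 or 48 h, dried, taken up in MeOH. HNO-derived amide quantified by LC–MS (ESI negative) from a standard curve; percent of 1 mol HNO/mol; mean of triplicates.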

[6] = Induction of nitrous oxide release in MeOH/TBS buffer at pH 7.4 at 25 mM after 0.5 hrs by gas chromatographic analysis in presence of glutathione; assay type: physicochemical; settings: pH 7.4, 0.5 h, 25000 µM; summary of the method: as §1
[7] = Induction of nitrous oxide release in MeOH/TBS buffer at pH 7.4 at 25 mM after 2 hrs by gas chromatographic analysis; assay type: physicochemical; settings: pH 7.4, 2 h, 25000 µM; summary of the method: as §1
Mus musculus [8] = assay: Effect on heart rate in C57 mouse at 22.5 mg/kg, po after 3 hrs relative to control; assay type: ADME, organism-based; set-up: dose 22.5 mg/kg, route oral; settings: in vivo
Summary of the method: (§3)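 Conscious C57 black mice dosed orally at 22.5 mg/kg (60.345 μmol/kg), vehicle water with 1% methylcellulose; vehicle-only controls (n = 6), treated n = 4 at 1 h, 5 at 3 h, 6 at 6 h. Noninvasive BP (systolic, diastolic; mean = average of the two) and heart rate read at 1, 3, 6 h; each value is the average of three consecutive readings per mouse.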

[9] = Induction of nitroxyl release in 7.5% DMSO and 92.5% phosphate buffer at pH 7.4 at 200 uM after 2 hrs by LC-MS analysis; assay type: physicochemical; settings: pH 7.4, 2 h; summary of the method: as §2
Heart [10] = assay: Positive inotropic activity in C57BL/6 mouse Langendorff perfused heart assessed as left ventricular developed pressure at 100 uM measured for 20 mins; assay type: functional
Summary of the method: (§4)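 Hearts from C57BL/6 mice perfused with Krebs-Henseleit buffer. After 20 min stabilisation with buffer, hearts were perfused with test compound (100 μM) or isoproterenol (100 μM, positive inotropic control) for 20 min. Heart rate, diastolic and systolic rates, and left ventricular developed pressure were recorded. Baseline contractile function was measured as LVDP.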

Mus musculus [11] = assay: Antihypertensive activity in C57 mouse assessed as reduction of mean blood pressure at 22.5 mg/kg, po after 1 hr relative to control; assay type: functional; summary of the method: as §3
Mus musculus [12] = assay: Antihypertensive activity in C57 mouse assessed as reduction of systolic blood pressure at 22.5 mg/kg, po after 3 hrs relative to control; assay type: functional, Artery; summary of the method: as §3
Mus musculus [13] = assay: Antihypertensive activity in C57 mouse assessed as reduction of systolic blood pressure at 22.5 mg/kg, po after 1 hr relative to control; assay type: functional, Artery; summary of the method: as §3
Mus musculus [14] = assay: Antihypertensive activity in C57 mouse assessed as reduction of mean blood pressure at 22.5 mg/kg, po after 6 hrs relative to control; assay type: functional; summary of the method: as §3
Mus musculus [15] = assay: Antihypertensive activity in C57 mouse assessed as reduction of systolic blood pressure at 22.5 mg/kg, po after 6 hrs relative to control; assay type: functional, Artery; summary of the method: as §3
[16] = Induction of nitrous oxide release in MeOH/TBS buffer at pH 7.4 at 25 mM after 48 hrs by gas chromatographic analysis in presence of glutathione; assay type: physicochemical; settings: pH 7.4, 48 h, 25000 µM; summary of the method: as §1
Mus musculus [17] = assay: Effect on heart rate in C57 mouse at 22.5 mg/kg, po after 1 hr relative to control; assay type: ADME, organism-based; set-up: dose 22.5 mg/kg, route oral; settings: in vivo; summary of the method: as §3
[18] = Induction of nitrous oxide release in MeOH/TBS buffer at pH 10 at 25 mM after 0.5 hrs by gas chromatographic analysis; assay type: physicochemical; settings: pH 10, 0.5 h, 25000 µM; summary of the method: as §1
[19] = Half life in phosphate buffer at pH 7.4 by spectrophotometric method; assay type: physicochemical
Summary of the method: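 Decay followed by loss of diazeniumdiolate absorbance near 245 nm in pH 7.4 phosphate buffer with 5% DMSO at 37 °C. Half-life obtained from linear regression of ln(A_t − A_∞) against time.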

Heart [20] = assay: Effect on heart rate in C57BL/6 mouse Langendorff perfused heart at 100 uM measured for 20 mins; assay type: ADME, tissue-based
Summary of the method: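 C57BL/6 mouse hearts perfused with Krebs–Henseleit buffer, stabilized 20 min, then perfused 20 min with compound at 100 μM; isoproterenol 100 μM as positive inotropic control. Heart rate, LVDP and rates of contraction and relaxation recorded.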

[21] = Induction of nitrite release in phosphate buffer at pH 7.4 at 50 uM after 1.5 hrs by Griess reaction; assay type: physicochemical; settings: pH 7.4, 1.5 h
Summary of the method: (§5)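 Compound at 50 μM was incubated 1.5 h at 37 °C in phosphate buffer pH 7.4 or Tris buffer pH 10.0, both containing 5% DMSO. Nitrite was measured by Griess reaction and expressed as percent of the initial compound concentration; mean of n = 3.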

Heart [22] = assay: Positive inotropic activity in C57BL/6 mouse Langendorff perfused heart assessed as rate of contraction at 100 uM measured for 20 mins; assay type: functional; summary of the method: as §4
[23] = Induction of nitrous oxide release in MeOH/TBS buffer at pH 10 at 25 mM after 2 hrs by gas chromatographic analysis; assay type: physicochemical; settings: pH 10, 2 h, 25000 µM; summary of the method: as §1
[24] = Induction of nitrite release in phosphate buffer at pH 10 at 50 uM after 1.5 hrs by Griess reaction; assay type: physicochemical; settings: Tris buffer, pH 10, 1.5 h, in the assay text read “Tris buffer” for “phosphate buffer”; summary of the method: as §5
[25] = Induction of nitrous oxide release in MeOH/TBS buffer at pH 10 at 25 mM after 2 hrs by gas chromatographic analysis in presence of glutathione; assay type: physicochemical; settings: pH 10, 2 h, 25000 µM; summary of the method: as §1
Mus musculus [26] = assay: Effect on heart rate in C57 mouse at 22.5 mg/kg, po after 6 hrs relative to control; assay type: ADME, organism-based; set-up: dose 22.5 mg/kg, route oral; settings: in vivo; summary of the method: as §3
Mus musculus [27] = assay: Antihypertensive activity in C57 mouse assessed as reduction of diastolic blood pressure at 22.5 mg/kg, po after 1 to 6 hrs relative to control; assay type: functional, organism-based; set-up: dose 22.5 mg/kg; settings: Artery, in the assay text read “after 3 to 6 hrs” for “after 1 to 6 hrs”; summary of the method: as §3
Mus musculus [28] = assay: Antihypertensive activity in C57 mouse assessed as reduction of mean blood pressure at 22.5 mg/kg, po after 3 hrs relative to control; assay type: functional; summary of the method: as §3
Heart [29] = assay: Positive inotropic activity in C57BL/6 mouse Langendorff perfused heart assessed as rate of relaxation at 100 uM measured for 20 mins; assay type: functional; summary of the method: as §4

| Structure (SMILES) | Activity [1] [%] | Activity [2] [%] | Activity [3] [%] | Activity [4] [%] | Activity [5] [%] | Activity [6] [%] | Activity [7] [%] | Activity [9] [%] | Activity [16] [%] | Activity [18] [%] | half-life [19] [min] | Activity [21] [%] | Activity [23] [%] | Activity [24] [%] | Activity [25] [%] | further results |
| --- | --- | --- | --- | --- | --- | --- | --- | --- | --- | --- | --- | --- | --- | --- | --- | --- |
| CC(C)N/[N+]([O-])=N/OCS(C)(=O)=O |  |  |  |  | 4 |  |  | 0.31 |  |  |  | 0.4 |  | 4.6 |  |  |
| CC(C)N[N+]([O-])=N[O-].[Na+] | 8.5 | 7 | 7.4 | 9.4 | 5.1 | 6.1 | 8.3 | 5.4 | 6.8 | 5.9 | 2.3 | 62 | 5.7 | 36 | 9.5 |  |
| CONS(=O)(=O)CCO/N=[N+](\[O-])NC(C)C | 17.3 | 33.5 | 0.5 | 5.9 | 51.3 | 0.4 | 12.9 | 46.2 | 1.8 | 52.6 | 534 | 0.8 | 62.9 | 10.4 | 29 |  |
| CC(C)NCC(O)c1ccc(O)c(O)c1 (configuration not stated) [ISOPROTERENOL] |  |  |  |  |  |  |  |  |  |  |  |  |  |  |  | Activity (Heart [10]): 157 cmH2O; Activity (Heart [20]): 334 bpm; Activity (Heart [22]): 5330 cmH2O/ms; Activity (Heart [29]): -5882 cmH2O/ms |

The next lines start with results.

| Activity [1] [%] | Activity [2] [%] | Activity [3] [%] | Activity [4] [%] | Activity [5] [%] | Activity [6] [%] | Activity [7] [%] | Activity [9] [%] | Activity [16] [%] | Activity [18] [%] | half-life [19] [min] | Activity [21] [%] | Activity [23] [%] | Activity [24] [%] | Activity [25] [%] | Structure (SMILES) | further results |
| --- | --- | --- | --- | --- | --- | --- | --- | --- | --- | --- | --- | --- | --- | --- | --- | --- |
| 0.4 | 10.4 | 0.9 | 0.5 | 61.4 | 1.3 | 1.6 | 51.2 | 0.1 | 52.9 | 918 | 1.8 | 62.2 | 26 | 2.2 | CC(C)N/[N+]([O-])=N/OCCS(C)(=O)=O | Activity (Mus musculus [8]): 488 bpm; Activity (Heart [10]): 187 cmH2O; mean blood pressure (Mus musculus [11]): 95.4 mmHg; systolic blood pressure (Mus musculus [12]): 103.4 mmHg; systolic blood pressure (Mus musculus [13]): 120.2 mmHg; mean blood pressure (Mus musculus [14]): 87.5 mmHg; systolic blood pressure (Mus musculus [15]): 114.4 mmHg; Activity (Mus musculus [17]): 531 bpm; Activity (Heart [20]): 269 bpm; Activity (Heart [22]): 5698 cmH2O/ms; Activity (Mus musculus [26]): 442 bpm; Activity (Mus musculus [27]): Active; mean blood pressure (Mus musculus [28]): 83.6 mmHg; Activity (Heart [29]): -5330 cmH2O/ms |
|  |  |  |  |  |  |  |  |  |  | 41 |  |  |  |  | CC(=O)OCO/N=[N+](\[O-])NC(C)C |  |
|  |  |  |  | 85.7 |  |  | 85.9 |  |  |  |  |  |  |  | [Na+].[Na+].[O-][N+]([O-])=NO [ANGELI'S SALT] |  |
| 24.2 | 27.5 | 0.4 | 3.8 | 55.4 | 0.3 | 9.7 | 47.3 | 0.8 | 56.8 | 396 | 6 | 61.3 | 24 | 30.3 | CC(C)N/[N+]([O-])=N/OCCS(=O)(=O)NOCc1ccccc1 |  |
| 1.2 | 1.9 | 0.4 | 1.4 |  | 0.2 | 1.9 |  | 0.2 | 16.7 | 1030 | 10.6 | 15.1 | 42 | 1.3 | COS(=O)(=O)CCO/N=[N+](\[O-])NC(C)C |  |
|  |  |  |  | 7.2 |  |  | 5.1 |  |  |  | 28.6 |  | 25.4 |  | CC(C)N(C(=O)OC(C)(C)C)/[N+]([O-])=N/OCCS(C)(=O)=O |  |

From ChEMBL document CHEMBL2176969, “O2-sulfonylethyl protected isopropylamine diazen-1-ium-1,2-diolates as nitroxyl (HNO) donors: synthesis, β-elimination fragmentation, HNO release, positive inotropic properties, and blood pressure lowering studies” (J Med Chem, 2012)
